Hits are enriched below; roughly 9.6% of the tested compounds scored in any of these assays.
PMI act satM6P: human PMI activators, high substrate, primary screen, biochemical, fluorescence intensity, near-saturating mannose 6-phosphate. coupled PMI enzyme assay, resazurin fluorescence, 20 min; stronger effect = higher value; 1 = untreated enzyme, 0 = substrate-free blank. activation factor at 20 µM. 0.34% of 190,000 active. AID 1216, 2008. Mannose-6-phosphate isomerase (Homo sapiens), P34949;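 active means activation factor of 2 or more at 20 µM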
Target sequence (P34949 whole entry, looked up): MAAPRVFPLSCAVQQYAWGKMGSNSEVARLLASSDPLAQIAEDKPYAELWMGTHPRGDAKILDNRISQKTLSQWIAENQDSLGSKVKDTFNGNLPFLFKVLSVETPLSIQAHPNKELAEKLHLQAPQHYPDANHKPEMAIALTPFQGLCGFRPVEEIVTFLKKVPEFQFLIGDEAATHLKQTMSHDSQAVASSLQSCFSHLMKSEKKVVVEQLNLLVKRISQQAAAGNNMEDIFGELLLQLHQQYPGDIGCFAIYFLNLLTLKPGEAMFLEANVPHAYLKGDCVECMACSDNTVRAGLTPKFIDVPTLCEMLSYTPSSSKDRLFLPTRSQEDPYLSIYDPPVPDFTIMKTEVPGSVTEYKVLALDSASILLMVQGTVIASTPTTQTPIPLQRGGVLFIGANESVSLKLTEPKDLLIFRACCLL
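Material: human phosphomannose isomerase with PGI, G6PDH, diaphorase coupling enzymes / Reagent: Man-6-P substrate 1.0 mM / Dosing: single compound dose of 20 µM, 1% DMSO final / Incubation: enzyme reaction with compound 20 min at room temperature / Signal: resorufin fluorescence (Ex 544/Em 590 nm) from resazurin via diaphorase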
Lmaj promast: Leishmania major promastigote growth inhibition, primary screen. 9% of 200,000 active. inhibition, % at 10 µM. Leishmania major promastigotes, resazurin fluorescence viability; in the data active means inhibition above about 50%;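 further: promastigotes grown with compound for 44 hours at 28 °C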
HCT116 PTEN-null: growth suppression of PTEN-null HCT116, primary screen, cell-based, CellTiter-Glo; HCT116 PTEN-null viability, 60 h; stronger effect = lower value; viability, % at 10 µM; 1.2% of 140,000 active; AID 827, 2007;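 active means viability at or below a set limit, 4 SD under the median of all tested compounds, cut at about 3.7% in these data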;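 further: PTEN knockout HCT116 line with beta catenin targeted HCT116 as companion control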
HCT116 bCat-KO: primary screen for growth suppressors in beta-catenin knockout HCT116 cells (colon tumor, human); HCT116 beta-catenin knockout viability, CellTiter-Glo, 60 h; stronger effect = lower value; viability, % at 10 µM; 1.5% of 140,000 active; AID 818, 2007;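 active means viability at or under a set limit, the compound median less 4 SD, cut at about 6% in these data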
PMI activator: activators of human PMI, primary screen, biochemical, fluorescence intensity, near-Km mannose 6-phosphate; Mannose-6-phosphate isomerase (Homo sapiens), P34949; purified human PMI, coupled resazurin fluorescence, 20 min; stronger effect = higher value; 1 = vehicle control, 0 substrate-free wells; activation factor at 20 µM; 0.005% of 190,000 active;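 active means activation factor of 2 or more at 20 µM, relative to plate controls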
Each line names hits and unclear results; the compound was inactive in the other large screens.

Cc1ccc(S(=O)(=O)NNC(=O)C(=O)NNS(=O)(=O)c2ccc(C)cc2)cc1	none (no result: HCT116 PTEN-null, HCT116 bCat-KO)
Cc1ccc(S(=O)(=O)C2C(=O)N(C)C3(C)CC2c2ccccc2O3)cc1 (stereo not given)	none
CC1CN(C2CCN(C(=O)c3ccccc3Cl)CC2)CC(C)O1 (stereo not given)	Lmaj promast 88.4
CCC/C=N/NC(=O)CNC(=O)c1ccccc1Cl	none (no result: HCT116 PTEN-null, HCT116 bCat-KO)
COc1cccc(CNCC(O)(c2ccc(Cl)cc2)c2ccc(Cl)cc2)c1	Lmaj promast 65.5
CCCCNC(=O)/C(C#N)=C/c1cccnc1	Lmaj promast 93.3
COc1ccc(Nc2nc(Nc3ccc(OC)cc3)nc(-n3[nH]c(=O)c(C)c3C)n2)cc1	Lmaj promast 100
Cc1c(Cl)cccc1NC(=O)CCCn1cnc([N+](=O)[O-])n1	none (no result: HCT116 PTEN-null, HCT116 bCat-KO)
O=C(NC(=S)NCCCN1CCOCC1)c1ccc([N+](=O)[O-])cc1	Lmaj promast 53.0
O=C(CN1CCC(N2CCCCC2)CC1)N1CCOCC1	none (no result: HCT116 PTEN-null, HCT116 bCat-KO)
Cc1cccc(OCCOC(=O)Nc2ccccc2)c1	none
CCSc1nc(-c2cccnc2)ccc1C#N	Lmaj promast 77
Cc1cc(S(=O)(=O)NCC(C)C)ccc1OCC(=O)NCC1CCCO1 (stereo not given)	Lmaj promast 59
CC1=C(C(=O)OC2CCCCC2)C(c2ccc(C)o2)C2=C(CCCC2=O)N1 (stereo not given)	none
O=C(CCCN1C(=O)/C(=C/c2cccc(Br)c2)SC1=S)Nc1cccnc1	none (no result: HCT116 PTEN-null, HCT116 bCat-KO)
CC(C)OC(=O)c1c(F)c(F)c(N2CCOCC2)c(F)c1F	none (no result: HCT116 PTEN-null)
C/C=C/c1ccc(OCCCNCC(C)O)c(OC)c1 (stereo not given)	none
CC(=O)N1CCc2cc(Br)cc(S(=O)(=O)N3CCCCCC3)c21	none
CCCCCCCC1CC(/C(C)=N/NC(N)=O)OC1=O (stereo not given)	none
CC1CCN(CC(=O)N2c3ccccc3CCc3ccccc32)CC1	HCT116 PTEN-null 0.8, HCT116 bCat-KO 0.8
COc1ccc(C(=O)NCCN2CCOCC2)c(OC)c1OC	none (no result: HCT116 PTEN-null, HCT116 bCat-KO)
COCCCNC(=O)COc1ccc(S(=O)(=O)NCc2ccccc2)cc1Cl	none
COc1ccc(CCn2c(=S)[nH]c3cc(C(=O)NCc4ccco4)ccc3c2=O)cc1OC	none
COc1ccc2c(-c3cc4ccc(OCc5ccc(F)cc5)cc4oc3=O)cc(=O)oc2c1	Lmaj promast 52.2
O=C(C1CCCN(CCCc2ccccc2)C1)N1CCCCCC1 (stereo not given)	Lmaj promast 71
COc1ccc2c(c1)c1nnc(SC)nc1n2C	Lmaj promast 96
CS(=O)(=O)N(CC(=O)Nc1ccc(F)c(F)c1)c1cccc([N+](=O)[O-])c1	none
CCN1CCN(C(=O)CCCn2c(C)c3cnn(-c4ccccc4)c(=O)c3c2C)CC1	Lmaj promast 69
Cc1ccc(NNS(=O)(=O)c2ccc(C)cc2)cc1	PMI act satM6P 2
Cc1nn(C2CCS(=O)(=O)C2)c(Cl)c1/C=C/C(=O)OCC(=O)c1cc(C)n(-c2ccc(F)cc2)c1C (stereo not given)	Lmaj promast 98.2
Cn1cnnc1Sc1cc(N2CCN(S(=O)(=O)c3ccc4ccccc4c3)CC2)ccc1[N+](=O)[O-]	none
O=C(CSc1nc(C2CCCCC2)nc2ccccc12)NCc1ccc2c(c1)OCO2	Lmaj promast 53
CCOC(=O)c1ccc(N=Nc2c(C)c(C#N)c(O)[nH]c2=O)cc1	none (no result: HCT116 PTEN-null, HCT116 bCat-KO)
COCCNC(=O)/C(C#N)=C/c1cccc(/C=C(\C#N)C(=O)NCCOC)c1	Lmaj promast 99.2
COc1ccc(CCC(=O)OCC(=O)c2ccc(C)cc2)cc1	none
CCCOc1ccc(C(C(=O)OCCN(CC)CC)c2ccccc2)cc1 (stereo not given)	Lmaj promast 98.6
O=C1CSC(c2cccc([N+](=O)[O-])c2)N1c1c(F)cccc1F (stereo not given)	none (no result: HCT116 PTEN-null, HCT116 bCat-KO)
CC(c1nccs1)N(C)c1nc2nonc2nc1N(C)C (stereo not given)	none (no result: HCT116 PTEN-null, HCT116 bCat-KO)
CC(=O)N(C)c1ccc(C(O)(C(F)(F)F)C(F)(F)F)cc1	Lmaj promast 98.9 (no result: HCT116 PTEN-null, HCT116 bCat-KO)
COc1cccc(C(=O)Nc2cc(S(=O)(=O)N3CCCCC3)ccc2OC)c1	none (no result: HCT116 PTEN-null, HCT116 bCat-KO)
CCN=c1scc(-c2cccs2)n1/N=C/c1cc(OC)ccc1O	Lmaj promast 75.3

Screens (PubChem BioAssay)
